Assay results taken from PubChem BioAssay.
Calls of active or inactive are those of the source.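 Rule for the calls, unless noted: active = visually confirmed hit in the image check and inhibition above 20%; inconclusive = visually confirmed hit but inhibition not above 20%; inactive = no visual hit in the image check.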

Experiments:
[1] = inhibitors of TNFa-induced NFkB p65 translocation, primary screen, imaging, HUVEC, MLSMR starter and 10KST1 sets (AID 438;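 active = inhibition above 20% together with a positive visual image hit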;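 note: compound added about 3h40 before a 20 min TNFalpha stimulation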;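 for inhibition: signal is the nuclear over cytoplasmic p65 intensity ratio per well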); conditions: HUVEC TNFa-induced p65 nuclear translocation; cell count: measured here: nuclei count (cytotoxicity indicator), at 2.08 µM; inhibition: at 2 µM, stronger effect = higher value, 0% TNFa-plus-vehicle, 100% no-TNFa wells
[2] = inhibitors of mutant huntingtin aggregation, primary screen, imaging, exon1htt(103Q)mCFP cells, high-content imaging (AID 483;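 active = visual image review flags a hit and inhibition of aggregation exceeds 20%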;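 note: compound exposure lasted 3 days before fixation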;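 for nuclei count: percent of the per-plate median nuclei count of sample wells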); conditions: exon1htt(103Q)mCFP cell line, aggregate imaging, at 2 µM; inhibition of aggregation: stronger effect = higher value; nuclei count: measured here: cell count, toxicity
[3] = inhibitors of E-selectin induction by TNFa, primary screen, imaging, HUVEC, immunofluorescence, MLSMR starter and 10KST1 sets (AID 487); conditions: HUVEC TNFalpha-induced E-selectin immunofluorescence imaging, at 2 µM; inhibition: stronger effect = higher value; nuclei count: measured here: cell number, toxicity;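 for inhibition: signal is fraction of cell area covered by stained E-selectin grains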;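 for nuclei count: 100% = median nuclei count of all wells on the same plate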
[4] = target: Voltage-gated potassium channel subunit beta-2 (Rattus norvegicus) (UniProt P62483); experiment: KvBeta enzyme negative modulators, primary screen, biochemical, NADPH fluorescence (AID 622;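 active = fluorescence slope higher than the sample average by over 3 SD, cut at about -0.22 in these data, passing the limit was not always enough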;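 note: slope of raw intensity against log time taken from 70 to 1610 s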); conditions: recombinant KvBeta, 4-cyanobenzaldehyde reduction, at 10 µM, stronger effect = higher value
[5] = target: Voltage-gated potassium channel subunit beta-2 (Rattus norvegicus) (UniProt P62483); experiment: KvBeta positive modulators, primary screen, biochemical, NADPH fluorescence (AID 623;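 active = NADPH fluorescence slope more negative than the mean of all samples by about 3 SD, 99.7% confidence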;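 note: fluorescence intensity change per second fitted from 20 to 320 s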); conditions: Recombinant KvBeta, NADPH fluorescence decrease slope, 10 min; at 10 µM; stronger effect = lower value
[6] = target: Muscarinic acetylcholine receptor M4 (Homo sapiens) (UniProt P08173); experiment: compounds altering M4/GIRK thallium flux, either direction, primary screen, M4 allosteric agonist project, cell-based, HEK293 M4/GIRK, BTC-AM (AID 625;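 active = fluorescence slope after compound addition differing from the mean of all tested samples at 99.7% confidence, mostly higher but some lower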;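 note: thallium influx through GIRK channels coupled to M4 in HEK293 cells with BTC-AM dye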); conditions: at 10 µM, actives lie on both sides
Outline: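 assay system = HEK293 cells with M4 receptor and GIRK channels | medium = pH 7.3 thallium assay buffer | doses = 10 µM final, single point | timing = cells overnight at 37 °C, BTC-AM loading 1 h, reads 2 min total | signal = BTC-AM fluorescence, 1 Hz kinetic reads | read-out = post-addition slope, 15–24 s, of baseline-normalized fluorescence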

[7] = inhibitors of Sendai virus-induced IRF3 signaling, primary screen, TLR/RLR signaling modifier project, cell-based, Sendai virus stimulus, luciferase, 10K MLSCN set (AID 602276;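 active = inhibition at or above 50% at 10 µM; inactive = inhibition below 50%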;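 note: firefly luciferase from ISG56 promoter only with Renilla not read in this screen; 0% = Sendai virus plus DMSO and 100% = medium plus DMSO without virus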); conditions: HEK293 RL24 IRF3 luciferase reporter, at 10 µM, stronger effect = higher value
[8] = inhibitors of poly I:C-induced TLR3 signaling, primary screen, cell-based, poly I:C stimulus, luciferase, 10K MLSCN set (AID 602277;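 active = inhibition of the reporter signal at or above 50%; inactive = inhibition below 50%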); conditions: HEK293-TLR3 RL24 IRF3 luciferase reporter, at 10 µM, stronger effect = higher value

Sequence of Voltage-gated potassium channel subunit beta-2 (Rattus norvegicus) (P62483 whole entry, looked up): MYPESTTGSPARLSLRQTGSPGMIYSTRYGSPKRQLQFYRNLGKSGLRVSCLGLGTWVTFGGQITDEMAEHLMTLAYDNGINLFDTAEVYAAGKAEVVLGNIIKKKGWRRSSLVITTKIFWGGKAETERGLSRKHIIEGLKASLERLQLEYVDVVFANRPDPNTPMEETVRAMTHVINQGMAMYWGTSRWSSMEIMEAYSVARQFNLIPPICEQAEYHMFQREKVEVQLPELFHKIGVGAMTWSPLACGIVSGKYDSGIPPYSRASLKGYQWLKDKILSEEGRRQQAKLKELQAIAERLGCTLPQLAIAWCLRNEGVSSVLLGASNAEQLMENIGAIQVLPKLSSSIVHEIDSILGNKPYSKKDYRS
Sequence of Muscarinic acetylcholine receptor M4 (Homo sapiens) (P08173 whole entry, looked up): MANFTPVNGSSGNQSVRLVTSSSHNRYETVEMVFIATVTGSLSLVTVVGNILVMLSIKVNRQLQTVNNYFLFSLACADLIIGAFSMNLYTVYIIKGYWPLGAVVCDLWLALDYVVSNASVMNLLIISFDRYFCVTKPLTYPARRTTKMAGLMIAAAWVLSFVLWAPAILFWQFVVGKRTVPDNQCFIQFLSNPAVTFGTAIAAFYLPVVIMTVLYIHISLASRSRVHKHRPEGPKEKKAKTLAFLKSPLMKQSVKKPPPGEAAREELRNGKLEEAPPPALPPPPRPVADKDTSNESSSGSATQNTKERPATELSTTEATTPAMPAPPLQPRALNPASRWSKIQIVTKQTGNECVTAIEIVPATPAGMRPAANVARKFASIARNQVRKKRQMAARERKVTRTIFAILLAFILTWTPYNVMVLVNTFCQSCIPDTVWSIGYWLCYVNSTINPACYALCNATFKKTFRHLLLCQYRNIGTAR

SMILES | cell count [1] | inhibition [1] | inhibition of aggregation [2] | nuclei count [2] [%] | inhibition [3] | nuclei count [3] [%] | fluorescence slope [4] | NADPH fluorescence slope [5] | fluorescence slope [6] | inhibition [7] | inhibition [8]
Cc1occc1C(=O)Nc1cccnc1 | 537 | -21.3% (inactive) | -33.6% (inactive) | 108 | -9.9% (inactive) | 84.1 | -0.538 (inactive) | -4.1e-05 (inactive) | 0.00413 (inactive) | 18.2% (inactive) | 7.63% (inactive)
COc1ccc(CC(=O)OCc2nnc(C3COc4ccccc4O3)o2)cc1OC (centres undefined) | 440 | -1.1% (inactive) | -0.3% (inactive) | 91.8 | -48% (inactive) | 85.8 | -0.405 (inactive) | 1.8e-05 (inactive) | 0.00765 (inactive) | 7.17% (inactive) | 9.19% (inactive)
O=C(NCC1COCCO1)C1CCN(S(=O)(=O)c2ccccc2)CC1 (centres undefined) | 621 | -9.6% (inactive) | -7.6% (inactive) | 111 | -28.6% (inactive) | 112 | -0.557 (inactive) | 3.3e-05 (inactive) | 0.0061 (inactive) | 12% (inactive) | 0.992% (inactive)
O=C(Nc1ccccc1)c1ccc(NCC2CCCO2)c(S(=O)(=O)N2CCOCC2)c1 (centres undefined) | 637 | -1.5% (inactive) | 0.8% (inactive) | 108 | -99.7% (inactive) | 98.8 | -0.453 (inactive) | 1.2e-05 (inactive) | 0.00503 (inactive) | 5.98% (inactive) | 15.7% (inactive)
COc1cccc(N2CCN(c3c4c(nc5ncnn35)CCC4)CC2)c1 | 468 | 17.4% (inactive) | -4.1% (inactive) | 102 | 2.7% (inactive) | 109 | -0.558 (inactive) | -5.9e-05 (inactive) | 0.00591 (inactive) | 0.933% (inactive) | -39.1% (inactive)
N#CC(C(=O)C1CCCCC1)c1nc2ccccc2[nH]1 (centres undefined) | 723 | -2% (inactive) | -11.3% (inactive) | 101 | -107% (inactive) | 128 | -0.6 (inactive) | 3e-06 (inactive) | 0.00531 (inactive) | 4.07% (inactive) | -10.7% (inactive)
CC(=O)N1CCc2cc(S(=O)(=O)CCC(=O)N3CCN(C(=O)c4ccco4)CC3)ccc21 | 519 | 2.2% (inactive) | 7.5% (inactive) | 105 | -51.9% (inactive) | 116 | -0.413 (inactive) | -4e-05 (inactive) | 0.00737 (inactive) | 12.3% (inactive) | 17.8% (inactive)
CCOC(=O)c1ccccc1NC(=O)CSc1nc2c(c(=O)n(C)c(=O)n2C)n1C | 718 | -6.2% (inactive) | -10.4% (inactive) | 107 | 12.3% (inactive) | 102 | -0.444 (inactive) | 3e-05 (inactive) | 0.00588 (inactive) | 18.4% (inactive) | 25% (inactive)
COC(=O)c1ccc(-c2ccc(CNCC(O)c3ccccc3)o2)cc1 (centres undefined) | 400 | 3.2% (inactive) | -6% (inactive) | 111 | -27.1% (inactive) | 115 | -0.313 (inactive) | -1.1e-05 (inactive) | 0.00598 (inactive) | 13.2% (inactive) | 13.8% (inactive)
NC(=O)c1nsnc1-c1ccccc1O | 504 | -9.3% (inactive) | -3.4% (inactive) | 107 | 20.3% (inactive) | 100 | -0.531 (inactive) | 0.0001 (inactive) | 0.00622 (inactive) | -10.2% (inactive) | -7.73% (inactive)
Cc1ccc(NC(=O)CSc2nnc(CCCCCNC(=O)OC(C)(C)C)o2)c(C)c1 | 630 | -9.5% (inactive) | 28.5% (inactive) | 94.7 | -28.9% (inactive) | 102 | -0.546 (inactive) | -4e-05 (inactive) | 0.00541 (inactive) | 14.7% (inactive) | 12.1% (inactive)
O=C(NCc1ccco1)C1Cc2ccccc2CN1S(=O)(=O)c1ccccc1F (centres undefined) | 654 | 7.7% (inactive) | 26.2% (inactive) | 95.5 | -30% (inactive) | 98.1 | -0.591 (inactive) | -1.7e-05 (inactive) | 0.0061 (inactive) | 6.51% (inactive) | -0.697% (inactive)
Cc1ccc(S(=O)(=O)N2CCCC2)cc1S(=O)(=O)N1CCCC1 | 698 | -9% (inactive) | -7.5% (inactive) | 111 | 10.3% (inactive) | 116 | -0.609 (inactive) | -1.2e-05 (inactive) | 0.00607 (inactive) | 13.4% (inactive) | 12.9% (inactive)
CCOC(=O)CCC(=O)c1c(C)oc2ccc(OC)cc12 | 447 | -6.3% (inactive) | 4.8% (inactive) | 98.5 | 46.7% (inactive) | 118 | -0.583 (inactive) | 4e-05 (inactive) | 0.00919 (inactive) | -14.6% (inactive) | -30.6% (inactive)
Cc1ccc2[nH]c(=O)c(CN(CCCO)S(=O)(=O)c3c(C)ccc4nsnc34)cc2c1 | 334 | -2.5% (inactive) | -11.4% (inactive) | 103 | -54.5% (inactive) | 120 | -0.459 (inactive) | -3e-05 (inactive) | 0.00552 (inactive) | 11.1% (inactive) | 29.7% (inactive)
O=C(Nc1ccc(Cl)cc1C(=O)Nc1ccncc1)c1ccco1 | 393 | 2.1% (inactive) | -7.4% (inactive) | 81.3 | -148% (inactive) | 101 | -0.316 (inactive) | -1.2e-05 (inactive) | 0.00491 (inactive) | 18.3% (inactive) | 28.5% (inactive)
CCOC(=O)CNC(=O)c1c(C)nn(-c2ccccc2)c1Cl | 389 | 1.9% (inactive) | 0.1% (inactive) | 56.2 | -152% (inactive) | 127 | -0.571 (inactive) | -5.1e-06 (inactive) | 0.00495 (inactive) | -45.3% (inactive) | 99.2% (active)
CCOc1ccc(-n2cc(C(=O)Nc3cccc(C)n3)c3cc(OC)c(OC)cc3c2=O)cc1 | 395 | 5.1% (inactive) | 20.8% (inactive) | 82.4 | -8% (inactive) | 94 | -0.414 (inactive) | -0.000102 (inactive) | 0.0107 (inactive) | 13.3% (inactive) | 25.9% (inactive)
Cc1cccc(C(=O)N2CCN(C(=O)c3cccc(C)c3)C(C)C2)c1 (centres undefined) | 394 | -3.8% (inactive) | 3.6% (inactive) | 113 | -31.8% (inactive) | 114 | -0.311 (inactive) | 1.4e-05 (inactive) | 0.00692 (inactive) | -15.5% (inactive) | -12% (inactive)
C/C(=C\c1cc(C(=O)O)c(C)o1)CO | 417 | 5.1% (inactive) | 4.9% (inactive) | 94.9 | 39.5% (inactive) | 103 | -0.431 (inactive) | -0.00049 (inactive) | 0.00423 (inactive) | -6.67% (inactive) | -4.63% (inactive)
O=C(C1CCN(S(=O)(=O)N2CCC3(CC2)OCCO3)CC1)N1CCOCC1 | 648 | 14.8% (inactive) | 17.5% (inactive) | 89.1 | 28.9% (inactive) | 96.9 | -0.571 (inactive) | -8.3e-05 (inactive) | 0.00319 (inactive) | -6.46% (inactive) | -2.34% (inactive)
CCC(Oc1ccc2ccccc2c1)C(=O)O (centres undefined) | 666 | -4% (inactive) | -46.2% (inactive) | 129 | -39.6% (inactive) | 137 | -0.489 (inactive) | 6e-05 (inactive) | 0.00595 (inactive) | -9.77% (inactive) | -32.2% (inactive)
CCOC(=O)Nc1sc(=S)n(C)c1C | 719 | -12.5% (inactive) | -2.4% (inactive) | 95.3 | 15.9% (inactive) | 95.4 | -0.545 (inactive) | 2.1e-05 (inactive) | 0.00684 (inactive) | 12.9% (inactive) | 28.8% (inactive)
CCn1c(=O)cc(SCC(=O)N2CCOCC2)c2ccccc21 | 460 | -1.2% (inactive) | 0.4% (inactive) | 115 | -69.7% (inactive) | 120 | -0.549 (inactive) | -2.4e-05 (inactive) | 0.00553 (inactive) | 75.8% (active) | 51.3% (active)
O=c1cc(-c2ccco2)oc2ccc(Cl)cc12 | 286 | -0.8% (inactive) | 19.7% (inactive) | 70 | 32.1% (inactive) | 111 | -0.568 (inactive) | -2.4e-05 (inactive) | 0.00691 (inactive) | 6.8% (inactive) | -71.7% (inactive)
CCCCC(CC)C(=O)Nc1ccccc1C#N (centres undefined) | 452 | 6% (inactive) | -12.4% (inactive) | 106 | -63.4% (inactive) | 118 | -0.419 (inactive) | -2e-05 (inactive) | 0.00611 (inactive) | 14.8% (inactive) | 22.1% (inactive)
Cc1nc(SCC(=O)N2CCC(C(N)=O)CC2)n[nH]1 | 516 | -17.1% (inactive) | -2.4% (inactive) | 98.4 | -33.4% (inactive) | 119 | -0.581 (inactive) | -5.6e-05 (inactive) | 0.00602 (inactive) | -0.32% (inactive) | -1.6% (inactive)
C[N+]1=C2CCCCCN2C(O)(c2ccccc2)C1 (centres undefined) | 546 | -3% (inactive) | 6.3% (inactive) | 110 | -1.4% (inactive) | 130 | -0.56 (inactive) | -3.1e-05 (inactive) | 0.00533 (inactive) | 12.5% (inactive) | 17.2% (inactive)
CCN1CCN(Cc2c(C)[nH]c3ccc(OC)cc3c2=O)CC1 | 405 | 18.7% (inactive) | -19.4% (inactive) | 99.3 | -241% (inactive) | 113 | -0.57 (inactive) | -9e-05 (inactive) | 0.00708 (inactive) | 19.5% (inactive) | 26.6% (inactive)
